# ChEMBL document CHEMBL5058577, “EUbOPEN Chemogenomics Library 2 (Multiplex)” (2022)
# Test system: U2OS
# Assay: Multiplex assay against U2OS
# Assay type: toxicity, cell-based
# Details: human
# Procedure, shortened: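 Values for tubulin, mitochondrial-mass and membrane-permeability phenotypes are per cents of cells with healthy nuclei. These cells were identified by CellPathfinder machine-learning gating of live cells that had been stained at seeding with Hoechst33342, BioTracker Green Microtubule Cytoskeleton Dye, MitoTracker Red and Annexin V Alexa Fluor 680 and imaged on a CQ1 microscope at 37°C and 5% CO2 after compound addition. The gating first set Hoechst high-intensity objects apart from normal cells, then split normal cells into healthy, pyknosed or fragmented nuclei, and pyknosed cells into mitotic or apoptotic.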
# [1] = 12 h, 1 µM, compound concentration 1 uM, replicate 1
# [2] = 12 h, 1 µM, compound concentration 1 uM, replicate 2
# [3] = 12 h, 10 µM, compound concentration 10 uM, replicate 1
# [4] = 12 h, 10 µM, compound concentration 10 uM, replicate 2
# [5] = 24 h, 1 µM, compound concentration 1 uM, replicate 1
# [6] = 24 h, 1 µM, compound concentration 1 uM, replicate 2
# [7] = 24 h, 10 µM, compound concentration 10 uM, replicate 1
# [8] = 24 h, 10 µM, compound concentration 10 uM, replicate 2
# [9] = 48 h, 1 µM, compound concentration 1 uM, replicate 1
# [10] = 48 h, 1 µM, compound concentration 1 uM, replicate 2
# [11] = 48 h, 10 µM, compound concentration 10 uM, replicate 1
# [12] = 48 h, 10 µM, compound concentration 10 uM, replicate 2
structure (smiles),measurement,setting,value
Cc1ccc(C(C)(O)c2nc3ccccc3s2)c(C)c1 (centres undefined),Population Apoptotic (%),[1],86%
same,Population Fragmented Nuclei (%),[1],19%
same,Population Healthy Nuclei (%),[1],70%
same,Population Hoechst High Intensity Objects (%),[1],3%
same,Population Membrane Permeable-Phenotype (%),[1],4%
same,Population Mitochondria Different-Phenotype (%),[1],1%
same,Population Mitotic Cells (%),[1],13%
same,Population Normal (%),[1],96%
same,Population Pyknosed Nuclei (%),[1],9%
same,Population Tubulin-Different-Phenotype (%),[1],2%
same,Total Cell Count,[1],249
same,Population Apoptotic (%),[2],100%
same,Population Fragmented Nuclei (%),[2],17%
same,Population Healthy Nuclei (%),[2],78%
same,Population Hoechst High Intensity Objects (%),[2],0%
same,Population Membrane Permeable-Phenotype (%),[2],9%
same,Population Mitochondria Different-Phenotype (%),[2],4%
same,Population Mitotic Cells (%),[2],0%
same,Population Normal (%),[2],99%
same,Population Pyknosed Nuclei (%),[2],3%
same,Population Tubulin-Different-Phenotype (%),[2],5%
same,Total Cell Count,[2],141
same,Population Apoptotic (%),[3],100%
same,Population Fragmented Nuclei (%),[3],25%
same,Population Healthy Nuclei (%),[3],67%
same,Population Hoechst High Intensity Objects (%),[3],2%
same,Population Membrane Permeable-Phenotype (%),[3],9%
same,Population Mitochondria Different-Phenotype (%),[3],3%
same,Population Mitotic Cells (%),[3],0%
same,Population Normal (%),[3],97%
same,Population Pyknosed Nuclei (%),[3],6%
same,Population Tubulin-Different-Phenotype (%),[3],3%
same,Total Cell Count,[3],234
same,Population Apoptotic (%),[4],66%
same,Population Fragmented Nuclei (%),[4],18%
same,Population Healthy Nuclei (%),[4],77%
same,Population Hoechst High Intensity Objects (%),[4],4%
same,Population Membrane Permeable-Phenotype (%),[4],3%
same,Population Mitochondria Different-Phenotype (%),[4],1%
same,Population Mitotic Cells (%),[4],33%
same,Population Normal (%),[4],95%
same,Population Pyknosed Nuclei (%),[4],3%
same,Population Tubulin-Different-Phenotype (%),[4],1%
same,Total Cell Count,[4],89
same,Population Apoptotic (%),[5],92%
same,Population Fragmented Nuclei (%),[5],22%
same,Population Healthy Nuclei (%),[5],69%
same,Population Hoechst High Intensity Objects (%),[5],1%
same,Population Membrane Permeable-Phenotype (%),[5],4%
same,Population Mitochondria Different-Phenotype (%),[5],0%
same,Population Mitotic Cells (%),[5],7%
same,Population Normal (%),[5],98%
same,Population Pyknosed Nuclei (%),[5],8%
same,Population Tubulin-Different-Phenotype (%),[5],3%
same,Total Cell Count,[5],327
same,Population Apoptotic (%),[6],90%
same,Population Fragmented Nuclei (%),[6],13%
same,Population Healthy Nuclei (%),[6],80%
same,Population Hoechst High Intensity Objects (%),[6],0%
same,Population Membrane Permeable-Phenotype (%),[6],6%
same,Population Mitochondria Different-Phenotype (%),[6],3%
same,Population Mitotic Cells (%),[6],10%
same,Population Normal (%),[6],99%
same,Population Pyknosed Nuclei (%),[6],6%
same,Population Tubulin-Different-Phenotype (%),[6],4%
same,Total Cell Count,[6],159
same,Population Apoptotic (%),[7],88%
same,Population Fragmented Nuclei (%),[7],22%
same,Population Healthy Nuclei (%),[7],71%
same,Population Hoechst High Intensity Objects (%),[7],1%
same,Population Membrane Permeable-Phenotype (%),[7],5%
same,Population Mitochondria Different-Phenotype (%),[7],3%
same,Population Mitotic Cells (%),[7],11%
same,Population Normal (%),[7],98%
same,Population Pyknosed Nuclei (%),[7],6%
same,Population Tubulin-Different-Phenotype (%),[7],3%
same,Total Cell Count,[7],272
same,Population Apoptotic (%),[8],75%
same,Population Fragmented Nuclei (%),[8],16%
same,Population Healthy Nuclei (%),[8],75%
same,Population Hoechst High Intensity Objects (%),[8],4%
same,Population Membrane Permeable-Phenotype (%),[8],3%
same,Population Mitochondria Different-Phenotype (%),[8],1%
same,Population Mitotic Cells (%),[8],25%
same,Population Normal (%),[8],95%
same,Population Pyknosed Nuclei (%),[8],7%
same,Total Cell Count,[8],113
same,Population Apoptotic (%),[9],88%
same,Population Fragmented Nuclei (%),[9],16%
same,Population Healthy Nuclei (%),[9],74%
same,Population Hoechst High Intensity Objects (%),[9],2%
same,Population Membrane Permeable-Phenotype (%),[9],5%
same,Population Mitochondria Different-Phenotype (%),[9],2%
same,Population Mitotic Cells (%),[9],11%
same,Population Normal (%),[9],97%
same,Population Pyknosed Nuclei (%),[9],9%
same,Population Tubulin-Different-Phenotype (%),[9],2%
same,Total Cell Count,[9],442
same,Population Apoptotic (%),[10],94%
same,Population Fragmented Nuclei (%),[10],15%
same,Population Healthy Nuclei (%),[10],76%
same,Population Hoechst High Intensity Objects (%),[10],3%
same,Population Membrane Permeable-Phenotype (%),[10],6%
same,Population Mitochondria Different-Phenotype (%),[10],3%
same,Population Mitotic Cells (%),[10],5%
same,Population Normal (%),[10],96%
same,Population Pyknosed Nuclei (%),[10],8%
same,Population Tubulin-Different-Phenotype (%),[10],5%
same,Total Cell Count,[10],215
same,Population Apoptotic (%),[11],96%
same,Population Fragmented Nuclei (%),[11],23%
same,Population Healthy Nuclei (%),[11],69%
same,Population Hoechst High Intensity Objects (%),[11],2%
same,Population Membrane Permeable-Phenotype (%),[11],6%
same,Population Mitochondria Different-Phenotype (%),[11],1%
same,Population Mitotic Cells (%),[11],3%
same,Population Normal (%),[11],97%
same,Population Pyknosed Nuclei (%),[11],7%
same,Population Tubulin-Different-Phenotype (%),[11],4%
same,Total Cell Count,[11],365
same,Population Apoptotic (%),[12],85%
same,Population Fragmented Nuclei (%),[12],11%
same,Population Healthy Nuclei (%),[12],83%
same,Population Hoechst High Intensity Objects (%),[12],5%
same,Population Membrane Permeable-Phenotype (%),[12],5%
same,Population Mitotic Cells (%),[12],14%
same,Population Normal (%),[12],94%
same,Population Pyknosed Nuclei (%),[12],5%
same,Total Cell Count,[12],147
